Among the data in ChEMBL document CHEMBL3297672, “Ingol-type diterpenes from Euphorbia antiquorum with mouse 11β-hydroxysteroid dehydrogenase type 1 inhibition activity” (J Nat Prod, 2014) are IC50 and inhibition values, retold here.

Assay [1] deals with T1, Tyrosine-protein phosphatase non-receptor type 1 (Homo sapiens, UniProt P18031).
T1 sequence (P18031 whole entry): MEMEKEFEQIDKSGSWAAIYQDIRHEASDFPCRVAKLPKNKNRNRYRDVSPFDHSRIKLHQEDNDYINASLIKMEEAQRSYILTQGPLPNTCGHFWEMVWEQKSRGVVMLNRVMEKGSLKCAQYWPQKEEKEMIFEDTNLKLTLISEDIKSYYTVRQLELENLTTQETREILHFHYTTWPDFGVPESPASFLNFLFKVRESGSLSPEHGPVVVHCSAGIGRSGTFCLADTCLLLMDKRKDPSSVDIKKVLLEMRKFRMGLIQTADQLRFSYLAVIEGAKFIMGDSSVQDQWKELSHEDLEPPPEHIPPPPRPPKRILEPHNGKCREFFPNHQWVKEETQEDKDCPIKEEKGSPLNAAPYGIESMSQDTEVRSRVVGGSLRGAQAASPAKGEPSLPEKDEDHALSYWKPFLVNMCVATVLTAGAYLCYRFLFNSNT
Description: Inhibition of PTP1B (unknown origin).

For a further assay, the system named is HL-60. Description: Cytotoxicity against human HL60 cells. Type of assay: functional, cell-based. In outline:
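Cytotoxicity against HL-60 cells was read out by the MTT method, following a previously reported protocol.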

The next assay has as its system A549. Description: Cytotoxicity against human A549 cells. Format: functional, cell-based.
In assay [2] the target is 11-beta-hydroxysteroid dehydrogenase 1 (Homo sapiens) (UniProt P28845). The assay can be described thus: Inhibition of human 11beta-HSD1 expressed in HEK293 cells assessed as inhibition of [3H]cortisone to [3H]cortisol conversion by SPA. Type of assay: cell-based. In outline: (§1)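 Scintillation proximity assay against human or mouse 11β-HSD1 enzyme activity, using microsomes containing the enzyme. Glycyrrhetinic acid was the positive control.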

The target of assay [3] is 11-beta-hydroxysteroid dehydrogenase 1 (Mus musculus, UniProt P50172). The assay can be described thus: Inhibition of mouse 11beta-HSD1 expressed in HEK293 cells assessed as inhibition of [3H]cortisone to [3H]cortisol conversion by SPA. Type of assay: cell-based. In outline: as §1

Structures are written as SMILES. pIC50: −log10 of the molar value. Calls of active or inactive are those of the source. The rule behind the calls is not given here.

Sequence of 11-beta-hydroxysteroid dehydrogenase 1 (P50172 whole entry): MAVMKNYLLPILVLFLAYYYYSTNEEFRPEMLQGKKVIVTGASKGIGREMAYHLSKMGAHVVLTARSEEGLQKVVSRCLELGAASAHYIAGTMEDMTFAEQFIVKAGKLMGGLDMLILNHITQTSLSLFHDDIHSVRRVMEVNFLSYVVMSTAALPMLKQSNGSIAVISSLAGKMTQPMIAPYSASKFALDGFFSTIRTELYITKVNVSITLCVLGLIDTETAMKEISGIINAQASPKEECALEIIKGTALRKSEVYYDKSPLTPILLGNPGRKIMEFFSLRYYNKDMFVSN
Sequence of 11-beta-hydroxysteroid dehydrogenase 1 (Homo sapiens) (P28845 whole entry, looked up): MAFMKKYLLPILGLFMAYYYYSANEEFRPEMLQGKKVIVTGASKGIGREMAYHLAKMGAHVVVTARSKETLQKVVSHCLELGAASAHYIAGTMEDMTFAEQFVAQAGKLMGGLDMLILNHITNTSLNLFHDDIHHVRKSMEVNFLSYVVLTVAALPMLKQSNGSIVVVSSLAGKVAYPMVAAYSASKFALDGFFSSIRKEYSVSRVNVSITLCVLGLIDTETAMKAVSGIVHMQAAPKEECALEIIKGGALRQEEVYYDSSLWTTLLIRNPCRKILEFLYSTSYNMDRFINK

On to `CO[C@@H]1[C@H]2[C@@H]([C@@H](OC(C)=O)[C@@H](C)C(=O)[C@@]34C[C@H](C)[C@H](O)[C@]3(/C=C(\C)[C@H]1OC(=O)c1ccccc1)O4)C2(C)C`, for which the pIC50 (in assay [1]; in the assay on HL-60; in the assay on A549) was less than 5.00 throughout. For the same compound, the inhibition result in assay [2] is “inactive”.

Regarding `C/C=C(/C)C(=O)O[C@@H]1/C(C=O)=C/[C@@]23O[C@@]2(C[C@H](C)[C@@H]3OC(C)=O)C(=O)[C@H](C)[C@H](OC(C)=O)[C@@H]2[C@H]([C@H]1OC)C2(C)C`, the pIC50 (in assay [1]; in the assay with HL-60; with A549) was less than 5.00 each time.

For `CC(=O)O[C@H]1[C@@H](C)C[C@@]23O[C@@]12/C=C(\C)[C@@H](O)[C@H](OC(=O)c1ccccc1)[C@H]1[C@@H]([C@@H](O)[C@@H](C)C3=O)C1(C)C`, the negative logarithm of the IC50 (pIC50) (in assay [1]; in the assay with HL-60; with A549) was less than 5.00 in each case. The inhibition result in assay [2] is “inactive”.

Regarding `CO[C@@H]1[C@H]2[C@@H]([C@@H](OC(C)=O)[C@@H](C)C(=O)[C@@]34C[C@H](C)[C@H](OC(C)=O)[C@]3(/C=C(\C)[C@H]1OC(=O)[C@@]1(C)O[C@@H]1C)O4)C2(C)C`, the pIC50 (in assay [1]; in the assay with HL-60; in the assay on A549) was less than 5.00 in each case.

`C/C=C(/C)C(=O)O[C@@H]1/C(C)=C/[C@@]23O[C@@]2(C[C@H](C)[C@@H]3O)C(=O)[C@H](C)[C@H](OC(C)=O)[C@@H]2[C@H]([C@H]1OC)C2(C)C`: the pIC50 (in assay [1]; in the assay on HL-60; in the assay with A549) was less than 5.00 each time. The inhibition result in assay [2] was “inactive”.

Regarding `C/C=C(/C)C(=O)O[C@@H]1/C(CO)=C/[C@@]23O[C@@]2(C[C@H](C)[C@@H]3OC(C)=O)C(=O)[C@H](C)[C@H](OC(C)=O)[C@@H]2[C@H]([C@H]1OC)C2(C)C`, the pIC50 in assay [1] is less than 5.00; with HL-60, less than 5.00; with A549, less than 5.00; in assay [3], 4.92. In assay [2], the inhibition entry is “inactive”.

For the compound `CO[C@@H]1[C@H]2[C@@H]([C@@H](OC(C)=O)[C@@H](C)C(=O)[C@@]34C[C@H](C)[C@H](OC(C)=O)[C@]3(/C=C(\C)[C@H]1OC(=O)[C@]1(C)O[C@@H]1C)O4)C2(C)C`, the pIC50 (in assay [1]; with HL-60; in the assay on A549) was less than 5.00 in each case. The inhibition entry in assay [2] was “inactive”.

In the case of `C/C=C(/C)C(=O)O[C@@H]1/C(C)=C/[C@@]23O[C@@]2(C[C@H](C)[C@@H]3O)C(=O)[C@H](C)[C@H](O)[C@@H]2[C@H]([C@H]1OC)C2(C)C`, the negative-log IC50 (pIC50) (in assay [1]; with HL-60; in the assay on A549) was less than 5.00 each time.

For `C/C=C(\C)C(=O)O[C@@H]1/C(C)=C/[C@@]23O[C@@]2(C[C@H](C)[C@@H]3OC(C)=O)C(=O)[C@H](C)[C@H](OC(C)=O)[C@@H]2[C@H]([C@H]1OC(C)=O)C2(C)C`, the pIC50 (in assay [1]; in the assay on HL-60; with A549) was less than 5.00 in each case. Further, in assay [2], the inhibition entry was “inactive”.

As to `C/C=C(/C)C(=O)O[C@@H]1/C(C)=C/[C@@]23O[C@@]2(C[C@@H](C)[C@H]3O)C(=O)[C@H](C)[C@H](O)[C@@H]2[C@H]([C@H]1OC)C2(C)C`, the pIC50 (in assay [1]; in the assay with HL-60) was less than 5.00 in each case.

Take `C=C(C(=O)O[C@@H]1/C(C)=C/[C@@]23O[C@@]2(C[C@H](C)[C@@H]3OC(C)=O)C(=O)[C@H](C)[C@H](OC(C)=O)[C@@H]2[C@H]([C@H]1OC)C2(C)C)C(C)O` (some centres not stated): the pIC50 (in assay [1]; with HL-60; in the assay with A549) was less than 5.00 throughout. The inhibition entry in assay [2] was “inactive”.

Take `CCC(C)C(=O)O[C@@H]1[C@H]2[C@@H]([C@@H](OC(C)=O)[C@@H](C)C(=O)[C@@]34C[C@H](C)[C@H](OC(C)=O)[C@]3(/C=C(\C)[C@H]1O)O4)C2(C)C` (some centres not stated): the negative logarithm of the IC50 (pIC50) (in assay [1]; with HL-60; in the assay with A549) was less than 5.00 in each case. Moreover, the inhibition result in assay [2] is “inactive”.

Take `C/C=C(/C)C(=O)O[C@@H]1/C(C)=C/[C@@]23O[C@@]2(C[C@@H](C)[C@H]3O)C(=O)[C@H](C)[C@H](OC(C)=O)[C@@H]2[C@H]([C@H]1OC)C2(C)C`: the pIC50 (in assay [1]; in the assay on HL-60; in the assay on A549) was less than 5.00 in each case. In addition, the inhibition entry in assay [2] was “inactive”.

For `CO[C@@H]1[C@H]2[C@@H]([C@@H](OC(C)=O)[C@@H](C)C(=O)[C@@]34C[C@H](C)[C@H](OC(C)=O)[C@]3(/C=C(\CO)[C@H]1OC(=O)c1ccccc1)O4)C2(C)C`, the negative-log IC50 (pIC50) (in assay [1]; in the assay on HL-60; in the assay on A549) was less than 5.00 in each case.

With `CO[C@@H]1[C@H]2[C@@H]([C@@H](O)[C@@H](C)C(=O)[C@@]34C[C@H](C)[C@H](OC(C)=O)[C@]3(/C=C(\C)[C@H]1OC(=O)c1ccccc1)O4)C2(C)C`, the negative logarithm of the IC50 (pIC50) (in assay [1]; in the assay on HL-60; in the assay with A549) was less than 5.00 in each case.

As for `CC(=O)O[C@@H]1[C@@H]2[C@H]([C@@H](OC(=O)c3cccnc3)[C@H](OC(=O)c3ccccc3)/C(C)=C/[C@@]34O[C@@]3(C[C@H](C)[C@@H]4OC(C)=O)C(=O)[C@@H]1C)C2(C)C`, the pIC50 was less than 5.00 in assay [1], less than 5.00 in the assay on HL-60, less than 5.00 in the assay with A549 and 6.39 in assay [3]. For the same compound, the inhibition entry in assay [2] was “inactive”.

In the case of `C/C=C(/C)C(=O)O[C@@H]1/C(C)=C/[C@@]23O[C@@]2(C[C@H](C)[C@@H]3OC(C)=O)C(=O)[C@H](C)[C@H](OC(C)=O)[C@@H]2[C@H]([C@H]1OC)C2(C)C`, the pIC50 (in assay [1]; in the assay with HL-60; in the assay on A549) was less than 5.00 throughout. Moreover, the inhibition entry in assay [2] was “inactive”.

As for `CCC(C)C(=O)O[C@@H]1[C@H]2[C@@H]([C@@H](OC(C)=O)[C@@H](C)C(=O)[C@@]34C[C@@H](C)[C@@H](OC(C)=O)[C@]3(/C=C(\C)[C@H]1O)O4)C2(C)C` (some centres not stated), the pIC50 (in assay [1]; with HL-60; in the assay on A549) was less than 5.00 in each case. Moreover, the inhibition result in assay [2] is “inactive”.

For the compound `CCC(C)C(=O)O[C@@H]1[C@H]2[C@@H]([C@@H](OC(C)=O)[C@@H](C)C(=O)[C@@]34C[C@H](C)[C@H](O)[C@]3(/C=C(\C)[C@H]1OC(C)=O)O4)C2(C)C` (some centres not stated), the pIC50 in assay [1] was less than 5.00; with HL-60, less than 5.00; with A549, less than 5.00; in assay [3], 5.19. Besides, the inhibition result in assay [2] is “inactive”.

What is called pIC50 is −log10 of the IC50, conventionally taken in molar units.
